Test results taken from ChEMBL document CHEMBL4038305, “Benzoxaborole Antimalarial Agents. Part 5. Lead Optimization of Novel Amide Pyrazinyloxy Benzoxaboroles and Identification of a Preclinical Candidate” (J Med Chem, 2017).

Tests used:
Plasmodium berghei [1] = test: Antimalarial activity against Plasmodium berghei infected in Swiss Webster mouse assessed as mouse survival rate at 3 mg/kg administered once daily via oral gavage for 4 consecutive days beginning 1 hr after infection measured on day 5 post infection relative to control; type: functional
In short: (§1)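 P. berghei-infected erythrocytes taken from a previously infected mouse were injected intraperitoneally. Oral dosing, once daily for 4 consecutive days, began 1 h after infection, in polyethylene glycol 300/propylene glycol/water (55/25/20 by weight). Chloroquine at 30 mg/kg was the positive control, with a vehicle-only group. Percent survival was recorded daily from day 4 to day 20.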

Plasmodium berghei [2] = test: Antimalarial activity against Plasmodium berghei infected in Swiss Webster mouse assessed as mouse survival rate at 3 mg/kg administered once daily via oral gavage for 4 consecutive days beginning 1 hr after infection measured on day 6 post infection relative to control; type: functional; in short: as §1
Plasmodium berghei [3] = test: Antimalarial activity against Plasmodium berghei infected in Swiss Webster mouse assessed as mouse survival rate at 3 mg/kg administered once daily via oral gavage for 4 consecutive days beginning 1 hr after infection measured on day 8 post infection relative to control; type: functional; in short: as §1
Lymphocyte [4] = test: Genotoxicity in human lymphocytes at 0.5 to 355 ug/mL after 3 to 28 hrs in absence of rat liver S9 fraction by micronucleus assay; type: toxicity, cell-based
Plasmodium berghei [5] = test: Antimalarial activity against Plasmodium berghei infected in Swiss Webster mouse assessed as mouse survival rate at 100 mg/kg administered once daily via oral gavage for 4 consecutive days beginning 1 hr after infection measured on day 18 post infection relative to control; type: functional
In short: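 Mice given an intraperitoneal injection of P. berghei-infected erythrocytes taken from a previously infected animal. Oral dosing once daily for 4 consecutive days, starting 1 h after infection. Vehicle: polyethylene glycol 300/propylene glycol/water (weight ratio 55/25/20). Percent survival recorded daily from day 4 to day 20. Chloroquine 30 mg/kg and vehicle-only groups served as controls.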

[6] = Oral bioavailability in Sprague-Dawley rat at 5 mg/kg by HPLC/MS analysis; type: ADME, organism-based; conditions: in vivo
In short: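 Female CD-1 mice, male SD rats or beagle dogs given 5 mg/kg by iv injection or oral gavage. Formulation was PEG300/propylene glycol/water 55/25/20, pH 6. Blood samples analysed by HPLC–MS/MS; parameters include AUC0-inf extrapolated to infinity and terminal half-life.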

[7] = AUC (0 to infinity) in Sprague-Dawley rat at 5 mg/kg, iv by HPLC/MS analysis; type: ADME, organism-based; design: dose 5 mg/kg, route intravenous, time infinity; conditions: in vivo
[8] = Terminal half life in Sprague-Dawley rat at 5 mg/kg, iv by HPLC/MS analysis; type: ADME, organism-based; conditions: in vivo, read-out: beta t1/2 (converted)
Plasmodium falciparum [9] = test: Antimalarial activity against Plasmodium falciparum HB3 infected in human erythrocytes assessed as reduction in [3H]-hypoxanthine incorporation preincubated for 24 hrs followed by [3H]-hypoxanthine addition measured after 24 hrs by scintillation counting method; type: functional, cell-based
Plasmodium falciparum [10] = test: Antimalarial activity against Plasmodium falciparum Dd2 infected in human erythrocytes assessed as reduction in [3H]-hypoxanthine incorporation preincubated for 24 hrs followed by [3H]-hypoxanthine addition measured after 24 hrs by scintillation counting method; type: functional, cell-based
Plasmodium falciparum [11] = test: Antimalarial activity against intraerythrocytic stage of Plasmodium falciparum assessed as time required for maximal killing effect at 30 times IC50 preincubated for 24 hrs followed by [3H]-hypoxanthine addition measured after 24 hrs by scintillation counting method; type: functional
In short: (§2)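 In vitro P. falciparum parasite reduction ratio assay run at 10×, 30× and 100× IC50. Derived parameters: lag phase (time to maximal killing), PRR (parasites killed per life cycle) and PCT99.9% (time to clear 99.9% of the initial parasite population).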

Plasmodium falciparum [12] = test: Antimalarial activity against intraerythrocytic stage of Plasmodium falciparum assessed as parasite reduction ratio at 100 times IC50 preincubated for 24 hrs followed by [3H]-hypoxanthine addition measured after 24 hrs by scintillation counting method; type: functional; in short: as §2
Plasmodium falciparum [13] = test: Antimalarial activity against intraerythrocytic stage of Plasmodium falciparum assessed as time required to clear 99.9% of initial parasite population at 10 times IC50 preincubated for 24 hrs followed by [3H]-hypoxanthine addition measured after 24 hrs by scintillation counting method; type: functional; in short: as §2
Plasmodium falciparum [14] = test: Antimalarial activity against intraerythrocytic stage of Plasmodium falciparum assessed as time required to clear 99.9% of initial parasite population at 30 times IC50 preincubated for 24 hrs followed by [3H]-hypoxanthine addition measured after 24 hrs by scintillation counting method; type: functional; in short: as §2
Salmonella typhimurium [15] = test: Genotoxicity in Salmonella typhimurium TA98 assessed as number of revertants per plate at 1500 ug/plate in absence of rat liver S9 fraction by Ames test (reference value: 14 +/- 6); type: toxicity; conditions: salmonella enterica subsp. enterica serovar typhimurium
Salmonella typhimurium [16] = test: Genotoxicity in Salmonella typhimurium TA100 assessed as number of revertants per plate at 5 ug/plate in absence of rat liver S9 fraction by Ames test (reference value: 154 +/- 9); type: toxicity; conditions: salmonella enterica subsp. enterica serovar typhimurium
Salmonella typhimurium [17] = test: Genotoxicity in Salmonella typhimurium TA100 assessed as number of revertants per plate at 50 ug/plate in absence of rat liver S9 fraction by Ames test (reference value: 154 +/- 9); type: toxicity; conditions: salmonella enterica subsp. enterica serovar typhimurium
Salmonella typhimurium [18] = test: Genotoxicity in Salmonella typhimurium TA1535 assessed as number of revertants per plate at 150 ug/plate in absence of rat liver S9 fraction by Ames test (reference value: 10 +/- 3); type: toxicity; conditions: salmonella enterica subsp. enterica serovar typhimurium
Salmonella typhimurium [19] = test: Genotoxicity in Salmonella typhimurium TA1537 assessed as number of revertants per plate at 1.5 ug/plate in presence of rat liver S9 fraction by Ames test (reference value: 11 +/- 4); type: toxicity; conditions: salmonella enterica subsp. enterica serovar typhimurium
Escherichia coli [20] = test: Genotoxicity in Escherichia coli WP2uvrA assessed as number of revertants per plate at 15 ug/plate in absence of rat liver S9 fraction by Ames test (reference value: 45 +/- 9); type: toxicity
Escherichia coli [21] = test: Genotoxicity in Escherichia coli WP2uvrA assessed as number of revertants per plate at 500 ug/plate in absence of rat liver S9 fraction by Ames test (reference value: 45 +/- 9); type: toxicity
Escherichia coli [22] = test: Genotoxicity in Escherichia coli WP2uvrA assessed as number of revertants per plate at 15 ug/plate in presence of rat liver S9 fraction by Ames test (reference value: 42 +/- 6); type: toxicity
Escherichia coli [23] = test: Genotoxicity in Escherichia coli WP2uvrA assessed as number of revertants per plate at 150 ug/plate in presence of rat liver S9 fraction by Ames test (reference value: 42 +/- 6); type: toxicity
Escherichia coli [24] = test: Genotoxicity in Escherichia coli WP2uvrA assessed as number of revertants per plate at 5000 ug/plate in presence of rat liver S9 fraction by Ames test (reference value: 42 +/- 6); type: toxicity
Lymphocyte [25] = test: Genotoxicity in human lymphocytes assessed as increase in frequency of micronucleated cells at 80 ug/mL after 3 hrs in presence of rat liver S9 fraction by micronucleus assay (reference value: 0.63%); type: toxicity, cell-based; conditions: s9, 3 h
Rattus norvegicus = test: Genotoxicity in rat assessed as micronucleated polychromatic erythrocytes in bone marrow at 2000 mg/kg administered via oral gavage measured after 24 hrs post dose by micronucleus assay (reference value: 0.07 +/- 0.05%); type: toxicity, organism-based; conditions: in vivo
Plasmodium berghei [26] = test: Antimalarial activity against Plasmodium berghei infected in Swiss Webster mouse assessed as mouse survival rate at 200 mg/kg administered once daily via oral gavage for 4 consecutive days beginning 1 hr after infection measured on day 17 post infection relative to control; type: functional; in short: as §1

Cc1c(Oc2cnc(C(=O)NC(C)CO)cn2)ccc2c1B(O)OC2 (configuration not stated)
survival at 3 mg/kg (Plasmodium berghei [1]): 60%
survival at 3 mg/kg (Plasmodium berghei [2]): 60%
survival at 3 mg/kg (Plasmodium berghei [3]): 0%

Cc1c(Oc2cnc(C(=O)NCCO)cn2)ccc2c1B(O)OC2
Activity (Lymphocyte [4]): Non-Toxic

Cc1c(Oc2cnc(C(=O)N3CC(O)(C(C)C)C3)cn2)ccc2c1B(O)OC2
survival at 100 mg/kg (Plasmodium berghei [5]): 80%

Cc1c(Oc2cnc(C(=O)N3CC(C)(O)C3)cn2)ccc2c1B(O)OC2
bioavailability [6]: 96%
AUC(0-inf) [7]: 21700 ng·h/mL
half-life [8]: 4.6 h
IC50 (Plasmodium falciparum [9]): 80 nM
IC50 (Plasmodium falciparum [10]): 53 nM
Time (Plasmodium falciparum [11]): 0 h
log(ratio) (Plasmodium falciparum [12]): 4.9
T99.9% (Plasmodium falciparum [13]): 36 h
T99.9% (Plasmodium falciparum [14]): 30 h
Activity (Salmonella typhimurium [15]): 13
Activity (Salmonella typhimurium [16]): 152
Activity (Salmonella typhimurium [17]): 132
Activity (Salmonella typhimurium [18]): 8
Activity (Salmonella typhimurium [19]): 12
Activity (Escherichia coli [20]): 41
Activity (Escherichia coli [21]): 55
Activity (Escherichia coli [22]): 50
Activity (Escherichia coli [23]): 53
Activity (Escherichia coli [24]): 34
Activity (Lymphocyte [25]): 0.74%
Activity (Rattus norvegicus): 0.09%

CCCC1(O)CN(C(=O)c2cnc(Oc3ccc4c(c3C)B(O)OC4)cn2)C1
survival at 200 mg/kg (Plasmodium berghei [26]): 0%
